# From PubChem BioAssay
# Compounds with a hit are over-represented: about 1.7% of the library has one in this group of screens.
# CSN inh = inhibitors of human CSN-mediated cullin deneddylation; Q92905; Purified CSN, SCF-Nedd8-OG deneddylation, fluorescence polarization; inhibition, % at 12.5 µM; 0.38% of 360,000 active;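 active = pattern-corrected inhibition above about 35%, with an unprinted fluorescence ratio check between 0.5 and 1.5, limit read from the data, passing the limit was not always enough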;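 also: 0% = enzyme with substrate and 100% = substrate without enzyme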
#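 Material: purified human Csn5 enzyme expressed in HEK293T cells / Medium: Tris buffer pH 7.5, NaCl, DTT, Tween-20, trehalose, ovalbumin / Compound dosing: 12.5 µM single point / Schedule: 90 min incubation of compound, enzyme and substrate at room temperature / Signal: fluorescence polarization of the substrate / Control set: no-enzyme wells high, enzyme-with-substrate wells low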
# TbMetRS inhib = Trypanosoma brucei MetRS inhibition; inhibition, % at 11.9 µM; purified T. brucei MetRS, ATP depletion, Kinase-Glo luminescence; 0.4% of 360,000 active; AID 624268;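 active = inhibition above a per-plate cutoff of the control wells' mean inhibition plus 3 SD, cut at about 5.5% in these data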;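 also: 0% = DMSO wells median and 100% = median of wells with control inhibitor compound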
#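 Dosing: 11.9 µM single point; system: parasite MetRS enzyme; technique: luminescence of leftover ATP; times: 15 min enzyme-compound preincubation, 2 h reaction, 10 min detection, 25 °C; replicates: each compound tested once; read-out basis: percent inhibition relative to median high and low control wells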
# IDE inh = inhibitors of human insulin-degrading enzyme in cells; P14735; HEK cells, FAbetaB cleavage, fluorescence polarization; inhibition, % at 5.59 µM; 0.41% of 320,000 active; AID 434962;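 active = percent inhibition above the average of all tested compounds plus 3 SD, set per screening campaign, cut at about 16% in these data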;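 also: IDE supplied by intact live HEK cells; FP after avidin binding of uncleaved biotin substrate so inhibition keeps polarization high; 0% = DMSO wells and 100% = 60 µM reference IDE inhibitor Ii1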
# IDE act = activators of human insulin-degrading enzyme in cells; P14735; HEK cells, FAbeta-B cleavage, fluorescence polarization; 0% vehicle, 100% cell-free pure enzyme wells; activation, % at 5.96 µM; 0.073% of 340,000 active; AID 493087;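 active = activation above the mean of all tested compounds plus 3 SD, set per screening campaign, cut at about 17% in these data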
# HNF4A DNA FP = change in binding of human HNF4 alpha to DNA | HNF4a-FITC DNA binding, fluorescence polarization, 1 h | P41235 | 0.3% of 360,000 active | activity change, % at 10 µM; in the data active = activity change above about 30%, passing the limit was not always enough
# Target sequence (P41235 whole entry, looked up): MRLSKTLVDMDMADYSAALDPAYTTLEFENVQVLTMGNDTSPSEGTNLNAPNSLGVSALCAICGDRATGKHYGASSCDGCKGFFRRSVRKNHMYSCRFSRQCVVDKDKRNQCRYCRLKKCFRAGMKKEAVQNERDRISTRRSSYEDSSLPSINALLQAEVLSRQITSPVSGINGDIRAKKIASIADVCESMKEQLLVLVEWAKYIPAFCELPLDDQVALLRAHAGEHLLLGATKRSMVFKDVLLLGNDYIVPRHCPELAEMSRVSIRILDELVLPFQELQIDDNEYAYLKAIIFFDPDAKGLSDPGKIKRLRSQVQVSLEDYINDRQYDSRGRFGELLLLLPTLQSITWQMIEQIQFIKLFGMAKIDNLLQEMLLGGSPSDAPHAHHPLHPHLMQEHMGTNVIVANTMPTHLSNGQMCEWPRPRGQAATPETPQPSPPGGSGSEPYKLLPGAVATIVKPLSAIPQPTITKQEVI
# TPT1 inhibitor = C. albicans TPT1 enzyme inhibition; inhibition, % at 5 µM; recombinant caTPT1, FP RNA substrate dephosphorylation; AID 1962; 0.81% of 300,000 active;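 active = inhibition above the mean of all tested compounds plus 3 SD, set per screening campaign, cut at about 24% in these data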;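 also: plate controls were DMSO alone for no effect and ferristatin control at 100 nM for full effect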
# IDE cell inh cf = confirmation of human insulin-degrading enzyme inhibitors in cells. shares compounds with IDE inh. HEK cells, FAbetaB cleavage, fluorescence polarization. inhibition, % at 5.59 µM. 51% of 1,200 active. AID 435028;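 active = mean inhibition across triplicate wells above the cutoff set by the earlier primary insulin-degrading enzyme screen, cut at about 16% in these data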;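 also: 0% = DMSO wells and 100% = 60 µM reference IDE inhibitor Ii1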
# HEK293 tox = HEK cell cytotoxicity, counter-screen for IDE inhibitors; inhibition, % at 5.59 µM; AID 449730; HEK293 cytotoxicity, ATP luminescence; shares compounds with IDE inh; 28% of 1,200 active; in the data active = inhibition above about 22%;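 also: 0% = vehicle wells and 100% = reference cytotoxic drug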
# * marks the source's active call; other numbers are inactive results; x = no result given.
SMILES,CSN inh,TbMetRS inhib,IDE inh,IDE act,HNF4A DNA FP,TPT1 inhibitor,IDE cell inh cf,HEK293 tox
CCOc1ccc(C2C(C#N)=C(N)Oc3cc(C)n(CCN4CCOCC4)c(=O)c32)cc1OCC (stereo not given),-2,-1,x,1,2,x,x,x
CC(C)(CC(=O)O)CC(=O)N1CCN(c2nc3ccc(Cl)cc3s2)CC1,0,-1,16*,-30,0,-2,2,14
O=C(O)c1ccccc1N/C=C\[N+](=O)[O-],1,1,0,-5,-1,-10,x,x
CC(C)(CC(=O)O)CC(=O)N1CCCN(c2nc3ccc(Cl)cc3s2)CC1,-2,0,7,-22,-2,-6,x,x
Cc1ccc(Nc2cnn(C34CC5CC(CC(CC(=O)O)(C5)C3)C4)c(=O)c2Cl)cc1C,-4,-1,32*,-24,-4,1,25*,9
CC(C)CC(=O)NC(c1cccs1)c1ccc2cccnc2c1O (stereo not given),-2,0,17*,-2,3,10,8,106*
CC(=O)N/N=C/c1cc(C(C)C)cc(/C=N/NC(C)=O)c1O,-24,0,23*,-46,-39,-56,35*,4
NNC(=O)/C(=C\c1ccc(Br)cc1)NC(=O)c1cccs1,1,-1,17*,8,1,-1,7,8
COc1ccccc1CN(C)C(=O)COC(=O)c1cc(C)oc1C,-5,-1,x,3,-1,x,x,x
CCCCn1nnc(NC(=O)c2ccc(-c3ccccc3)cc2)n1,-4,0,18*,-12,0,1,7,55*
N#Cc1ccsc1NC(=O)c1cnccn1,3,0,-5,-2,4,-3,x,x
NS(=O)(=O)c1ccc(CNC(=S)NCc2ccc(F)cc2)cc1,3,0,8,2,0,-5,x,x
O=C(O)CN1C(=O)/C(=C\c2ccccc2OCc2ccccc2)SC1=S,6,0,x,x,-2,x,x,x
NC(=O)c1ccc(NCC2CCCO2)c([N+](=O)[O-])c1 (stereo not given),4,-1,-4,4,-5,1,x,x
CCCc1ccc(OC(=O)c2ccc(O)cc2Cl)cc1,-3,0,-3,7,-7,-2,x,x
COC(=O)C1=C(C)N(CC2CC2)C(=NCc2cccc(C(F)(F)F)c2)N[C@H]1c1ccccc1,16,0,0,2,26,x,x,x
C=CCn1c(SCC(=O)N2CCc3ccccc3C2)nc2sc(CC)cc2c1=O,1,-1,17*,-2,2,5,7,12
COc1ccccc1OC(=O)CCN1c2ccccc2Sc2ccccc21,-4,0,3,0,5,2,x,x
CCOc1cc(/C=N/NC(=O)C(=O)NCCCOC(C)C)cc(Br)c1O,3,0,0,6,0,2,x,x
COC(=O)c1c(NS(=O)(=O)c2cccs2)sc2c1CCCC2,1,0,18*,3,-3,-7,6,10
CCC(NC(=O)c1ccccc1NC(=O)c1ccccc1)C(=O)NNC(=O)c1cccnc1 (stereo not given),-8,0,-9,5,1,-2,x,x
CCCCn1c(SCC(=O)N2CCN(c3ccccc3)CC2)nc2ccsc2c1=O,3,-1,21*,-14,-5,0,6,19
Cc1ccc(/C=N\NC(=O)/C(=C\Nc2nccc(C)n2)NC(=O)c2ccccc2)cc1,-5,1,26*,-47,0,0,31*,10
Nc1nnnn1/N=C/c1cc(Cl)cc(Cl)c1O,-15,-1,19*,-36,-47,-32,43*,8
Cc1ccc(-c2cc(C(=O)Nc3ccc(S(=O)(=O)Nc4ncccn4)cc3)[nH]n2)c(O)c1C,3,-1,31*,-26,-5,2,20*,10
SMILES,CSN inh,TbMetRS inhib,IDE inh,IDE act,HNF4A DNA FP,TPT1 inhibitor,IDE cell inh cf,HEK293 tox
CCCCNC(=S)N(CCN(C)C)Cc1cc2cc3c(cc2[nH]c1=O)OCCO3,5,-1,-1,3,5,5,x,x
Cc1nc(CC(=O)N/N=C/c2ccc(OCC(=O)O)cc2)cs1,-1,1,2,-1,3,1,x,x
CCOc1ccccc1-n1c(SCC(=O)N2CCCc3ccccc32)nnc1-c1cccnc1,2,0,33*,-38,5,-1,17*,16
COc1cc(/C=C2/SC(=NCc3ccccc3)N(Cc3ccccc3)C2=O)ccc1O,6,0,38*,-38,4,16,57*,15
COC(=O)c1cccc(-n2sc3ccccc3c2=O)c1,-6,0,68*,-23,-1,x,37*,45*
COCCNCc1cc(C)n(-c2cc(S(=O)(=O)N3CCOCC3)ccc2N2CCCC2)c1C,-8,0,x,0,-4,x,x,x
CCOC(=O)C1CCCN(C2=NC(=O)/C(=C/c3ccc(O)c(OC)c3)S2)C1 (stereo not given),19,-1,25*,-28,10,20,75*,15
CCS(=O)(=O)Nc1ccc(-c2nnc(SCC(=O)c3cccc(OC)c3)o2)cc1,0,-1,5,1,1,-3,x,x
CSCCC(NC(=O)c1ccco1)C(=O)NCc1ccc(F)cc1 (stereo not given),-1,0,7,5,0,1,x,x
Cn1c(SCC(=O)Nc2ccc3nc(SCC(=O)N4CCCC4)sc3c2)nnc1-c1ccccc1,x,x,21*,x,x,5,14,10
Cc1cc(C)cc(C(=O)N(CCc2ccccc2)C2CC3CCC(C2)N3C)c1 (stereo not given),2,-1,3,4,-6,0,x,x
O=C(O)C(=O)/C(=C\c1ccc([N+](=O)[O-])cc1)c1ccc2ccccc2n1,18,0,-1,2,17,16,x,x
Cc1ccc(C2=NN=C(NC(=O)CSc3nncn3C)SC2)cc1,-2,0,24*,-19,0,-2,12,11
Cc1ccc(C2=CC(c3ccc(N(C)C)cc3)n3nnnc3N2)cc1 (stereo not given),7,1,41*,-64,11,24,42*,13
CC(OC(=O)C1CCN(c2ccc(C(F)(F)F)cn2)CC1)C(=O)Nc1ccc(S(N)(=O)=O)cc1 (stereo not given),0,0,18*,-16,-5,-3,6,5
